The list is not random: actives were taken first. Their share in the collection is about 2.9%.
Apaf1 inhib: human Apaf-1 inhibition; O14727; reconstituted apoptosome caspase-3 activity, DEVD-Rh110 fluorescence; inhibition, % at 20 µM; hit rate 0.71% among 330,000; AID 489030; active = inhibition of at least 40% at 20 µM;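 note: plate controls were DMSO wells for no effect and DEVD-CHO caspase inhibitor wells for full effect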
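Material: biochemical Apaf-1 apoptosome reconstitution. Medium: Hepes buffer, pH 7.5. Also added: cytochrome c activation, bis-DEVD rhodamine 110 substrate. Timing: 30 min compound preincubation, 50 min activation, room temperature. Measured by: rhodamine 110 fluorescence at Ex 480/Em 540 nm.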
EBNA-1 inhibitor: blocks EBNA-1 binding to DNA | EBNA-1 DNA binding, fluorescence polarization | inhibition, % at 14.8 µM | hit rate 0.34% among 300,000; in the data active = inhibition above about 28%
PfGluPho inh: PfG6PD (Plasmodium falciparum) enzyme inhibition; PfGluPho enzyme, NADPH resazurin-diaphorase fluorescence; inhibition, % at 20 µM; hit rate 0.78% among 350,000; AID 504690;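 active = inhibition reaching at least a set limit at 20 µM in the primary screen, cut at about 59% in these data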;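 note: 0% = DMSO wells with substrate and 100% = DMSO wells lacking glucose-6-phosphate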
UBC13 inh: blocks human UBC13 polyubiquitin chain formation; inhibition, % at 20 µM; TR-FRET; hit rate 0.47% among 330,000; in the data active = inhibition above about 45%, passing the limit was not always enough; inconclusive = no clear call, values can overlap the other calls
Target sequence (P61088 whole entry, looked up): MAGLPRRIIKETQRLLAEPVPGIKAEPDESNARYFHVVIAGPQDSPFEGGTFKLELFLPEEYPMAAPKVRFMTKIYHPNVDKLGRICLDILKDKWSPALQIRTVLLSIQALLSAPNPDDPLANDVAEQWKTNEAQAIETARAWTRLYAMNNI
M18AAP inhibitor: PfM18AAP enzyme inhibition; recombinant PfM18AAP, H-Glu-NHMec fluorogenic cleavage; inhibition, % at 7.35 µM; hit rate 1.2% among 290,000; AID 1822;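 active = inhibition above the campaign mean inhibition over all tested compounds plus 3 SD, cut at about 28% in these data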;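 note: 0% = plate median of test compound wells and 100% = 2 mM ZnCl2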
ZTA DNA inh: counter-screen for EBNA-1 inhibitors: inhibitors of Epstein-Barr virus ZTA; P03206; ZTA-DNA binding, fluorescence polarization; inhibition, % at 11 µM; hit rate 0.15% among 320,000; in the data active = inhibition above about 33%
Casp3 UBC13 ctr: counter-screen for UBC13 inhibitors: human caspase-3 inhibition | shares compounds with UBC13 inh | Recombinant caspase-3, Caspase-Glo 3/7 luminescence, 60 min | inhibition, % at 20 µM | hit rate 4% among 1,400 | AID 488856;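 active = mean inhibition across replicates above about 26%, limit read from the data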;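 note: plate controls were DMSO with caspase-3 for no effect and DMSO wells lacking enzyme for full effect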
Target sequence (P42574 whole entry, looked up): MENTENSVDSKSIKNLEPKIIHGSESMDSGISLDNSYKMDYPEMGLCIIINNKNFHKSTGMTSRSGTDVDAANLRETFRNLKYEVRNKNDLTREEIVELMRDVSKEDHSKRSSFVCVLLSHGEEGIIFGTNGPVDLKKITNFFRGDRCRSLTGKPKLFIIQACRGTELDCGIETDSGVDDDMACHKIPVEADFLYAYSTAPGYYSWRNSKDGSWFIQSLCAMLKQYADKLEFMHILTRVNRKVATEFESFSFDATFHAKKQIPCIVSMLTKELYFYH
UBC13 conf: confirmation of human UBC13 polyubiquitin inhibitors | shares compounds with UBC13 inh | UBC13 polyubiquitination, TR-FRET, biochemical | inhibition, % at 10 µM | hit rate 68% among 1,400; in the data active = inhibition above about 45%; inconclusive = no clear call, values can overlap the other calls
The depositor's hits bear a star; ? = inconclusive; . = not tested or not shown.

SMILES	Apaf1 inhib	EBNA-1 inhibitor	PfGluPho inh	UBC13 inh	M18AAP inhibitor	ZTA DNA inh	Casp3 UBC13 ctr	UBC13 conf
Cc1ccc(Nc2cc(C)nc(NCc3ccccc3)n2)cc1	0	-2	39	56*	-4	-4	-1	83*
CN(CC(=O)Nc1ccc(F)c(F)c1F)C(=O)c1ccc2c(c1)S(=O)(=O)N=C1CCCCCN12	-14	-12	-22	-7	.	2	.	.
Cc1ccnc(NCc2c(O)ccc3ccccc23)c1	10	-3	4	54*	1	6	-1	76*
O/N=C/c1cn(-c2ccccc2)nc1-c1ccc2c(c1)OCCO2	15	7	-5	46*	5	3	-2	48*
CCN1CCSc2ccc(C(=O)NCc3ccccc3F)cc21	19	-15	49	13	7	2	.	.
Cc1ccc[n+](C2C(c3ccc([N+](=O)[O-])cc3)C(C#N)=C([S-])NC2(O)C2CC2)c1 (stereo unspecified)	18	-11	30	7	-1	-18	.	.
Oc1cc(Nc2ccncc2)cc2cccnc12	-4	.	28	104*	.	.	-2	109*
O=C(COC(=O)Cc1ccc(Br)cc1)NC1CCCC1	-3	.	-6	13	.	.	.	.
Cn1c(NC(=O)c2ccc(Cl)cc2)cc(=O)n(C)c1=O	6	-5	-8	-26	4	11	.	.
COc1ccccc1[C@@H]1C(c2cccc(C)c2)=NN(c2ccccc2)[C@H]1C(=O)N1CCOC1=O	13	-3	18	46*	-9	7	-2	46*
O=C1c2cccnc2C(=O)N1CO	-14	-4	-9	8	-7	10	.	.
CN(C)CCCNC(=O)C(=O)NCC1OCCN1S(=O)(=O)c1cccs1 (stereo unspecified)	64*	-2	14	46*	-1	5	4	33
COCc1cc(=O)[nH]c(Nc2nc3ccc(C)cc3o2)n1	1	0	-9	74*	7	1	27*	89*
CCc1ccc(OCC(=O)NNC(=O)c2cnccn2)c(Br)c1	3	5	-13	53*	6	5	4	41
C=CCn1c(=O)c(C(=O)Nc2ccc(C)cn2)c(O)c2ccccc21	-1	2	2	55*	0	-11	3	30
Cc1ccsc1C(=O)N(C)CC(=O)Nc1ccccc1Br	25	.	-11	5	.	.	.	.
O=C1CC(c2ccc(O)c(O)c2)Oc2c1ccc(O)c2O (stereo unspecified)	-23	9	29	-26	.	8	.	.
COc1ccc2c(c1)N(S(=O)(=O)c1ccccc1)CCC2=O	3	-8	43	-10	5	-4	.	.
COc1cc(C(c2c(C)[nH][nH]c2=O)c2c(C)[nH][nH]c2=O)ccc1OC(C)C	13	2	27	-23	19	6	.	.
COCCn1c(=NC(=O)c2cc(-c3cccs3)nc3ccccc23)sc2cc(S(N)(=O)=O)ccc21	0	5	1	19	13	12	.	.
Cc1nc(N)c2c(Cc3cccc4ccccc34)nn(C(C)(C)C)c2n1	26	-3	22	74*	.	-9	-4	43
COc1cc(/C=N/N=C2/C(=O)Nc3ccccc32)ccc1O	-445	-6	11	-136	17	5	.	.
COc1ccc(CC(=O)Nc2cccc(Cl)c2C)cc1S(=O)(=O)N1CCOCC1	2	.	-3	-5	.	-1	.	.
O=c1c2oc3ccccc3c2[nH]c(=S)n1-c1ccccc1	-1	10	18	?	-3	-7	.	.
CCOC(=O)c1c(CN2CCN(c3ccccc3)CC2)oc2ccc(O)cc12	9	0	26	91*	-12	2	-3	83*
SMILES	Apaf1 inhib	EBNA-1 inhibitor	PfGluPho inh	UBC13 inh	M18AAP inhibitor	ZTA DNA inh	Casp3 UBC13 ctr	UBC13 conf
Cc1nnc(NC(=O)CCNC(=O)c2ccccc2Cl)s1	-3	-6	-2	7	0	-13	.	.
Cc1ccc(Cn2cc(C(=O)c3ccc(F)cc3)c(=O)c3cc4c(cc32)OCCO4)cc1	23	-5	-9	45*	-1	-4	-1	?
COc1cc(-c2cc(=O)c3c(O)c(OC)c(OC)cc3o2)cc(OC)c1O	-6	11	21	49*	.	-6	3	-2
Oc1ccc(NC(=S)N=Nc2c(O)[nH]c3ccccc23)cc1	3	-11	11	92*	24	-1	6	103*
NNC(=S)NCc1ccco1	16	-10	32	-8	4	-11	.	.
CCC(=O)N1c2ccc(C)cc2C2=NNC(=S)NC21O (stereo unspecified)	-11	-3	11	47*	17	-6	3	-13
CC(=O)c1ccc(Sc2ccc(C(C)=O)cc2)cc1	14	-3	-3	45*	-8	-8	4	32
O=C(COc1ccccc1N1C(=O)C2C3C=CC(C3)C2C1=O)c1ccccc1 (stereo unspecified)	-13	-15	0	9	-20	1	.	.
CCc1ccccc1OCC(=O)OCC(=O)Nc1cc(C)on1	-2	.	7	48*	.	-10	6	16
OCCNc1ncnc2c1sc1nc(N3CCOCC3)c3c(c12)CCC3	4	15	30	12	1	10	.	.
CC(=O)O[C@H]1[C@@H](O)[C@H](O)[C@H](Oc2c(O)c(C)c3c4c2[C@@H](C)CC[C@@H]4[C@@H](C)C[C@H]3C=C(C)C)O[C@H]1C	22	.	30	52*	.	.	-2	32
O=C(NCC1CCN(Cc2ccccc2F)CC1)C1CCCN(c2ncnc3c2nc2n3CCCCC2)C1 (stereo unspecified)	12	1	-2	47*	2	19	1	60*
COc1ccc(S(=O)(=O)Nc2ccc(C)cn2)cc1	-1	0	-1	46*	-2	-3	-2	-3
O=C(COC(=O)CCCCCN=C1NS(=O)(=O)c2ccccc21)Nc1ccc(Cl)c(Cl)c1	0	-5	4	49*	-13	0	-6	39

Screening results from PubChem BioAssay.
